# Shown are actives, neighbours in structure and some others; about 3.1% of the full set was active somewhere.
# hERG protect = shields human hERG channel from block by proarrhythmic agents. CHO-hERG, FluxOR thallium flux, dofetilide IC70 present. activation (rescue from dofetilide block), less the hit threshold, % at 10 µM. 310,000 compounds, 0.51% hits. Q12809;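 active means activation above the mean of controls blocked by dofetilide plus 5 SD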;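 further: thallium influx through hERG after potassium depolarization seen as dye fluorescence rise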
# KCNK3 block = human KCNK3 channel inhibition, primary screen | CHO-KCNK3 thallium flux, FluxOR fluorescence; active compounds read low | 340,000 compounds, 0.84% hits | B-score at 10 µM;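 active means B-score under library mean minus 4 SD, starting fluorescence ratio at most library mean plus 5 SD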;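 further: more negative B-score means stronger inhibition of thallium flux through KCNK3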
# KCNQ1 pot = human KCNQ1 channel potentiation or activation | 310,000 compounds, 0.35% hits | B-score at 10 µM | CHO-K1 KCNQ1, thallium flux FluxOR fluorescence; active compounds read high | P51787;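 active means fluorescence ratio B-score, a plate-corrected score, at least three library SD, with initial intensity B-score within 5 SD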
#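 Material: CHO-K1 cells stably expressing KCNQ1. Medium: assay buffer for compound exposure, DMSO matched across wells. Reagent: K+/Tl+ depolarizing stimulus. Compound dosing: single-concentration screen. Times: 37 °C overnight plating, 90-min dark dye load, 20-min compound pretreatment. Technique: FluxOR Tl+ flux fluorescence.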
# KCNK9 inh = inhibitors of human KCNK9 two-pore domain potassium channel; Q9NPC2; HEK293 KCNK9, FluxOR thallium flux fluorescence; active compounds read low; B-score at 10 µM; 310,000 compounds, 1.2% hits;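 active means ratio B-score over 3 SD below the library mean, with starting fluorescence within 5 SD of its mean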;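 further: negative B-score means less thallium flux so channel inhibition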
# KCNQ1 inh = blocks the human KCNQ1 potassium channel. B-score at 10 µM. 310,000 compounds, 1.3% hits. AID 2642. P51787. CHO-K1 KCNQ1, FluxOR thallium flux fluorescence; active compounds read high;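 active means compounds whose thallium flux B-score, printed positive for inhibition, exceeds three library SD while starting fluorescence stays within three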;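 further: channel opened by potassium depolarization with thallium stimulus after 20 min compound exposure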
# Numbers stand for hits; . = inactive; / = no result given; ! = not confirmed by another sample.
SMILES,hERG protect,KCNK3 block,KCNQ1 pot,KCNK9 inh,KCNQ1 inh
CCCn1nnnc1SCC(=O)Nc1nnc(CC)s1,16.8,.,.,.,.
Cc1ccc(CN2CCSc3ccc(C(=O)NCC4CCCO4)cc32)cc1 (stereo not drawn),.,.,.,.,.
O=C(Nc1cccc(NC(=O)c2cccs2)c1)c1ccc(Br)cc1,.,.,.,.,.
Cc1ccc(Oc2ncccc2C(=O)NCC(=O)O)cc1,.,.,.,.,.
COc1ccc(S(=O)(=O)Nc2ccc(O)c3ccccc23)cc1,5.1,.,.,.,.
OC(c1ccccc1)(c1ccccc1)c1nccc2ccccc12,/,-10,/,/,/
CCCn1c(/C=N/Nc2nc3ccccc3[nH]2)nc2ccccc21,/,.,/,/,/
Cn1cc(SCC(=O)NCc2ccc(F)cc2)c2ccccc21,.,.,.,.,.
Cc1ccc(NC(=S)NCCc2ccccc2)c(C)c1,.,.,.,.,.
CN(C(=O)c1cccc(NC(=O)Cc2ccc(NC(=O)C3CCCN(C(=O)CCc4ccccc4)C3)cc2)c1)C1CCC1 (stereo not drawn),/,.,/,/,/
CC1CCc2c(C(=O)OCC(=O)Nc3cccc(S(=O)(=O)N4CCCCCC4)c3)csc2C1 (stereo not drawn),.,.,.,.,.
CC1CCN(c2ccccc2NC(=S)NC(=O)c2cccs2)CC1,.,.,14,.,.
CCOC(=O)c1c(C)[nH]c(C(=O)CN(C)CC(=O)Nc2ccccc2Cl)c1C,/,-11,/,/,/
O=[N+]([O-])c1ccc(CN2CCOCCOCCN(Cc3ccc([N+](=O)[O-])cc3)CCOCC2)cc1,.,.,.,-7.2,.
CCOC(=O)C1=C(C)OC(N)=C(C#N)C1c1c(C)nn(-c2ccc(C)cc2)c1Cl (stereo not drawn),.,/,.,-9.75,.
O=C(Nc1cccnc1)Nc1cccc([N+](=O)[O-])c1,.,.,.,.,6
O=C(CSc1nc(=O)n2ccccc2n1)NCc1ccc(F)cc1,.,.,.,.,.
COC(=O)C(NC(=O)c1ccc(F)cc1)(Nc1ncc(S(=O)(=O)c2ccc([N+](=O)[O-])cc2)s1)C(F)(F)F (stereo not drawn),.,.,.,.,7
Cc1nc(NCCc2ccc(O)cc2)c2nnn(Cc3ccccc3)c2n1,9.1,.,.,.,.
Cc1nnc(Sc2cc(NCCCO)c([N+](=O)[O-])c3nonc23)s1,.,.,.,-7.22,10
O=C1c2ccccc2C(Nc2ccc(S(=O)(=O)N3CCCCCC3)cc2)N1c1ccccn1 (stereo not drawn),.,.,.,.,.
CCS(=O)(=O)N1CCCC(C(=O)c2ccc(OC)cc2C)C1 (stereo not drawn),.,.,.,.,.
OC[C@H]1O[C@H](OC[C@H]2OC(O)[C@H](O)[C@@H](O)[C@@H]2O)[C@H](O)[C@@H](O)[C@@H]1O (stereo partly drawn),/,.,/,/,/
COc1ccc(Nc2nc(-c3cccs3)nc3ccccc23)cc1S(=O)(=O)N1CCOCC1,.,-11,.,.,.
CCS(=O)(=O)n1nc(-c2ccc(Cl)cc2)nc1SCc1ccccc1,.,/,.,.,10
SMILES,hERG protect,KCNK3 block,KCNQ1 pot,KCNK9 inh,KCNQ1 inh
Cc1cc(S(=O)(=O)NCc2ccncc2)c(C)cc1Br,.,.,.,.,6
C(#CCN1CCCC1)CC(c1ccccc1)c1ccccc1,.,.,.,.,.
COc1ccc(C(=O)NC(=S)Nc2ccc(CN3CCCCC3)cc2)cc1Cl,.,.,.,.,.
CCOC(=O)c1cc2c(=Cc3ccc(N(C)C)cc3)c3ccccc3n2[n+]1C,/,-11,/,/,/
Cc1cccc(S(=O)(=O)Nc2cccc3c2C(=O)c2ccccc2-3)c1,.,.,9,.,.
Cc1csc(NC(=O)c2ccc(Cn3nc(C)c(Br)c3C)o2)n1,.,.,.,.,.
Cc1cccn2c(=O)c3cc(C#N)c(=NC(=O)c4ccccc4)n(Cc4ccco4)c3nc12,.,-9.1!,.,-7.3,.
C=CCn1c(C)cc(-c2csc(NCC)n2)c1C,.,.,.,.,6
Cc1ccc(/C=C/C(=O)C2C(=O)c3ccccc3C2=O)cc1,25,.,20,.,.
Cn1ncc2c(O/N=C(\N)c3ccc(C(C)(C)C)cc3)ncnc21,.,.,10,.,.
N#CC1=C(N)SC(N)=C(C#N)C1Cc1ccccc1,.,.,.,.,9
COc1ccc(NC(=S)Nc2ccc(C)c(Cl)c2)cc1OC,.,.,.,.,.
Oc1c(Cl)cc(Cl)cc1C=Nc1ccc(Br)cc1,5.0,.,.,.,.
CC(Oc1ccc(Cl)cc1)C(=O)Nc1sccc1C(N)=O (stereo not drawn),6.6,.,.,.,.
Cc1ccc(NC(=O)CC(O)(C(F)(F)F)C(F)(F)F)c(Br)c1,.,.,.,.,6
CSC(=NC#N)N1CCN(C(=NC#N)SC)CC1,.,.,.,.,.
O=C(Nc1ccccc1N1CCCCC1)c1ccc(Cl)cc1,.,.,.,-6.7,.
O=C(NCc1ccccc1)c1onc(CSc2ccc(F)cc2)c1C(=O)NCCCN1CCOCC1,.,.,14,.,.
Cc1noc(/C=C/c2ccc(-c3ccccc3Cl)o2)c1[N+](=O)[O-],.,.,.,.,7
CCOc1ccc(C(=O)NCC(=O)OCC(=O)Nc2ccc(C)c(S(=O)(=O)N(C)C)c2)cc1,.,.,.,.,.
COc1cccc(CN2CCCC(C(=O)c3ccc4c(c3)OCO4)C2)c1OC (stereo not drawn),.,.,.,.,.
CS(=O)(=O)N(Cc1ccc(Cl)cc1)c1ccc(C(=O)N/N=C/c2cc3ccccc3nc2Cl)cc1,.,.,.,-7.3,.
CCCCN(C)C(=O)CCCc1c[nH]c2ccccc12,.,.,.,-7.79,.
COCCCN(C(=O)Cc1ccc(S(=O)(=O)N2CCOCC2)s1)c1c(N)n(Cc2ccccc2)c(=O)[nH]c1=O,/,.,/,/,/
Cc1ccc(C(=O)NNC(=O)c2cccc(Br)c2)cc1,11,.,.,.,.
NC(=O)c1cc(N=Nc2c(N)[nH]n(-c3c(Cl)cc(Cl)cc3Cl)c2=O)ccc1Cl,.,.,.,.,.
CCN(CC(=O)NCc1cccs1)CC(=O)Nc1ccccc1C,/,.,/,/,/
O=C(CSc1nc2ccccc2c(=O)n1CC1CCCO1)Nc1ccccc1 (stereo not drawn),.,.,.,.,.

# Compound activity deposited in PubChem by Johns Hopkins Ion Channel Center.
